Experimental data as given in publication PMC3683571 (Journal of the American Chemical Society, 2013).
Entries after “also recorded” stand apart in the source; their conditions may differ.

How the values were obtained:
[1] = target: PSMA (Homo sapiens, UniProt Q04609); assay: Biosensing; assay type: binding
Method in brief: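 Virus-PEDOT films, with ligand-displaying phage either unwrapped or wrapped with a chemically synthesized ligand wrapper, were exposed to a series of PSMA dimer concentrations. The read-out was relative impedance change (ΔR/Ro) versus frequency, with noise taken as the SD of five impedance measurements. Controls were films with control phage, ligand-free films, and films with wrapper alone; transferrin receptor served as a specificity target. Kd, Hill n and LOD came from Hill fits.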

[2] = in previous studies, no reference given; cited from earlier work
[3] = system: PSMA dimer; assay: Phage-based ELISA, binding to PSMA dimer; conditions: as shown in Figure 1
[4] = system: PSMA monomer; assay: Phage-based ELISA, binding to PSMA monomer; conditions: Figure 1, standard error (n = 3)

Sequence of PSMA (Q04609 whole entry): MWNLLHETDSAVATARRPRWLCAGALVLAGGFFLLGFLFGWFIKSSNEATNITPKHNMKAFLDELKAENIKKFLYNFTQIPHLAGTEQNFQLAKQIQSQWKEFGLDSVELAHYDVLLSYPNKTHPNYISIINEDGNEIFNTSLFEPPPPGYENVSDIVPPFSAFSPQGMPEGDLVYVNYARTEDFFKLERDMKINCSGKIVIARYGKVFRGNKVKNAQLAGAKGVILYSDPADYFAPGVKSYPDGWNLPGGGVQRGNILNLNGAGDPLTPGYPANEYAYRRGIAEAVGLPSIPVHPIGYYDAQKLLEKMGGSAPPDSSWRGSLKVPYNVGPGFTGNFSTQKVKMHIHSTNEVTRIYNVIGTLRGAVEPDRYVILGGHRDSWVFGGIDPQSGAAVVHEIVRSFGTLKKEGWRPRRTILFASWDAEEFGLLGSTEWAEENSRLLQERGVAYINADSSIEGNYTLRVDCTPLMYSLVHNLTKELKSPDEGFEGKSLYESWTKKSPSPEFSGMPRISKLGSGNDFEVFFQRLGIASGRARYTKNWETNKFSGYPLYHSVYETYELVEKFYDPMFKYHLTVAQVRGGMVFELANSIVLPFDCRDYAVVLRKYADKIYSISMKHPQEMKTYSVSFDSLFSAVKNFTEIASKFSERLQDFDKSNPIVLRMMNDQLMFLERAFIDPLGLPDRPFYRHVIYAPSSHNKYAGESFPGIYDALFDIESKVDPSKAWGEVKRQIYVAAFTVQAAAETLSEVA

CALCEFLG [KCS-1]
binding to PSMA / change in impedance, negative controls ([1]; EIS, PBF-Tween buffer, PEDOT films): no significant binding to PSMA; also recorded: negligible change in impedance caused by the wrapper

CALCEFLG [compound 1]
solubility in water [2]: limited solubility in water | apparent affinity for PSMA, peptide 1 versus peptide 2 [3]: much lower apparent affinity for PSMA than peptide 2

CALCEFLG [phage-1]
binding to the PSMA monomer (ELISA) [4]: Neither phage-displayed ligand binds with significant affinity to the PSMA monomer

SECVEVFQNSCDW [compound 2]
solubility in water [2]: limited solubility in water

SECVEVFQNSCDW [phage-2]
LOD (calculated) ([1]; PBF, defined as 3x over background signal, calculated from line fits to the data in Figure 4F): 6 nM | cooperative binding ([1]; from n-values obtained >1, Hill fit, PBF): can access cooperative binding | binding to the PSMA monomer (ELISA) [4]: Neither phage-displayed ligand binds with significant affinity to the PSMA monomer
